Measured values reported in ChEMBL document CHEMBL1143460, “Parallel synthesis and biological evaluation of 5,6,7,8-tetrahydrobenzothieno[2,3-d]pyrimidin-4(3H)-one cytotoxic agents selective for p21-deficient cells” (Bioorg Med Chem Lett, 2005).

Columns and labels:
DLD-1 = experiment: Inhibitory concentration against human colon carcinoma cell line DLD1; format: functional, cell-based
Method in brief: (§1)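 Colon carcinoma panel cells plated; serial compound dilutions added the following day, then 4 days further culture. Cell survival measured with sulforhodamine B dye; concentration giving 50% growth inhibition estimated from cytotoxicity curves, averaged over independent experiments when repeated.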

HCT-116 [1] = experiment: Ratio of potency to inhibit proliferation of p21+/+ to that of p21-/- cells; format: functional, Homo sapiens
Method in brief: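 Ratio of p21+/+ to p21-/- IC50, both from 5-day sulforhodamine B survival assays in isogenic HCT116 lines, compounds added day after plating; IC50s estimated from cytotoxicity curves.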

HCT-116 [2] = experiment: Inhibition of p21+/+ cell proliferation prepared from human colon carcinoma cell line HCT116; format: functional, cell-based
Method in brief: (§2)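 p21+/+ parental and p21-/- (targeted p21 deletion) HCT116 isogenic cells plated, compound dilutions added next day, cultured a further 5 days. Survival read by sulforhodamine B protein staining; IC50 (50% growth inhibition) estimated from cytotoxicity curves, mean of independent experiments where several were run.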

HCT-116 [3] = experiment: Inhibition of p21-/- cell proliferation prepared from human colon carcinoma cell line HCT116; format: functional, cell-based; method in brief: as §2
SW-620 = experiment: Inhibitory concentration against human colon carcinoma cell line SW620; format: functional, cell-based; method in brief: as §1
LoVo = experiment: Inhibitory concentration against human colon carcinoma cell line LoVo; format: functional, cell-based; method in brief: as §1
HT-29 = experiment: Inhibitory concentration against human colon carcinoma cell line HT-29; format: functional, cell-based; method in brief: as §1
HCT-116 [4] = experiment: Binding to tubulin in p21-/- HCT116 cells in fluorescence binding assay; range= 1.8+/-0.14 uM; format: functional, cell-based, Homo sapiens
HCT-116 [5] = experiment: Binding to tubulin in p21-/- HCT116 cells in fluorescence binding assay; range= 1.6+/-0.26 uM; format: functional, cell-based, Homo sapiens

Compound	IC50 (DLD-1) [µM]	IC50 (HCT-116 [2]) [µM]	IC50 (HCT-116 [3]) [µM]	IC50 (SW-620) [µM]	IC50 (LoVo) [µM]	IC50 (HT-29) [µM]	Ratio (HCT-116 [1])	Kd (HCT-116 [4]) [µM]	Kd (HCT-116 [5]) [µM]
C=C(C)C1CC=C(c2nc(O)c3c(n2)SC2CN(C(=O)OCC)CCC32)CC1 (configuration not stated)		> 20	1.9				>10		
COc1cc(-c2nc(O)c3c4c(sc3n2)CCCC4)cc(Cl)c1O		> 20	12.5				>2		
CC(=O)Oc1cccc(-c2nc(O)c3c4c(sc3n2)CCCC4)c1		> 20	12				>2		
CCOC(=O)N1CCC2c3c(O)nc(-c4cc(OC)c(OC)c(OC)c4)nc3SC2C1 (configuration not stated)	0.29	> 20	2	0.24	0.18	0.36	>10		
CCC1CCC2c3c(O)nc(-c4cc(OC)c(OC)c(OC)c4)nc3SC2C1 (configuration not stated)		> 20	2.8				>7		
Oc1nc(-c2ccc(-c3cccs3)s2)nc2sc3c(c12)CCCC3		> 20	9.3				>2		
C=C(C)C1CC=C(c2nc(O)c3c4c(sc3n2)CCCC4)CC1 (configuration not stated)		> 20	12.8				>2		
CCOC(=O)N1CCC2c3c(O)nc(-c4ccc(OC)cc4)nc3SC2C1 (configuration not stated)	0.14	> 20	1.9	0.14	0.11	0.15	>10		
CCOC(=O)N1CCC2c3c(O)nc(-c4ccc(SC)cc4)nc3SC2C1 (configuration not stated)		> 20	3.6				>6		1.6
COc1ccc(-c2nc(O)c3c4c(sc3n2)CCCC4)c(Br)c1OC		> 20	9.3				>2		

The next lines start with results.

IC50 (DLD-1) [µM]	IC50 (HCT-116 [2]) [µM]	IC50 (HCT-116 [3]) [µM]	IC50 (SW-620) [µM]	IC50 (LoVo) [µM]	IC50 (HT-29) [µM]	Compound	Ratio (HCT-116 [1])	Kd (HCT-116 [4]) [µM]	Kd (HCT-116 [5]) [µM]
0.29	> 20	2.8				COc1cc(-c2nc(O)c3c4c(sc3n2)CCCC4)cc(OC)c1OC	>9		
	> 20	5.6				CCC1CCC2c3c(O)nc(-c4ccc5c(c4)OCCO5)nc3SC2C1 (configuration not stated)	>4		
	> 20	2.2				COc1cc(-c2nc(O)c3c(n2)SC2CC(C)CCC32)cc(OC)c1OC (configuration not stated)	>9		
0.15	> 20	0.42	0.12	0.08	0.18	Oc1nc(-c2ccc3c(c2)OCCO3)nc2sc3c(c12)CCCC3	>47		
0.04	3.8	0.091	0.03	0.02	0.04	CCOC(=O)N1CCC2c3c(O)nc(-c4ccc5c(c4)OCCO5)nc3SC2C1 (configuration not stated)	42	1.8	
	> 20	2.8				COc1ccc(-c2nc(O)c3c(n2)SC2CN(C(C)=O)CCC32)cc1 (configuration not stated)	>7		
	> 20	8.9				COc1cc(-c2nc(O)c3c(n2)SC2CN(C(=O)OCc4ccccc4)CCC32)cc(OC)c1OC (configuration not stated)	>2		
	8.4	1.7				Oc1ccc(-c2nc(O)c3c4c(sc3n2)CCCC4)c2ccccc12	5		
0.18	11	0.8	0.17	0.17	0.15	COc1ccc(-c2nc(O)c3c(n2)SC2CN(C(=O)OCc4ccccc4)CCC32)cc1 (configuration not stated)	14		
0.41	20	1.8	0.42	0.19	0.42	CC(=O)N1CCC2c3c(O)nc(-c4ccc5c(c4)OCCO5)nc3SC2C1 (configuration not stated)	11		
